# In paper PMC6997517 (EBioMedicine, 2020):
# What was measured:
# [1] = tested on: mice with IMQ-induced psoriasis-like disease; assay: Histology and immunohistochemistry of back skin, psoriasis model; format: in vivo, mouse (C57BL/6)
# How it was run: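 Back-skin lesions from imiquimod-treated C57BL/6 mice fixed in 4% paraformaldehyde, paraffin-embedded and sectioned at 7 μm. H&E staining used for epidermal/dermal thickness, measured by microscopy. Immunohistochemistry done with HRP/DAB detection using primary antibodies to CD68, CD4 and IL-17.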
# [2] = tested on: RAW264.7 cells; assay: MTT cell viability, RAW264.7 cells; format: cell-based, murine; details: 50 μM
# How it was run: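 MTT colourimetric viability assay. HEK-Blue hTLR4 cells (high-glucose DMEM, 10% FBS, normocin) seeded at 5 × 10^4/well. RAW264.7 cells seeded at 2 × 10^5/well. Both grown overnight before exposure to test compound.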
# [3] = tested on: TLR4; assay: Intracellular NO and ROS; format: cell-based, murine; details: LPS, 50 μM TIP3
# How it was run: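 RAW264.7 cells seeded at 1 × 10^6 per 6 cm dish and grown overnight. Stimulated with LPS and treated with test compound. Intracellular NO stained with DAF-FM and ROS with DCF-DA. Cellular fluorescence quantified by flow cytometry.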
# [4] = tested on: TLR3; assay: Cytokine ELISA, poly; format: cell-based, human; details: hMNCs, poly(I:C)
# How it was run: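 Commercial human mononuclear cells kept in RPMI 1640 (2·05 mM L-glutamine, 10% FBS, penicillin/streptomycin). Seeded at 2 × 10^5/well and grown overnight. Stimulated with LPS or poly(I:C) alongside test compound. After 24 h, supernatant IL-6 and TNF-α measured by human sandwich ELISA.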
# [5] = tested on: lupus-prone mice (MRL/lpr); assay: SLE model, MRL/lpr mice; format: in vivo, mouse (MRL/lpr); details: 10 nmol/g i.p. daily, 20 days
# [6] = tested on: TLR4; assay: Western blot, LPS-stimulated RAW264.7 cells; format: cell-based, murine
# How it was run: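 Total protein extracted with M-PER reagent and quantified by BCA. Membranes incubated with primary antibodies overnight at 4 °C, washed in PBS/0·1% Tween 20, then HRP-conjugated secondary (1:1000) for 2 h. Bands detected by enhanced chemiluminescence, with β-actin as loading reference.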
# [7] = tested on: CIA mice; assay: Collagen-induced arthritis; format: in vivo, mouse (DBA/1 J)
# How it was run: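 Male DBA/1J mice (6–7 weeks, 20–23 g) immunised at tail base with 100 μg chicken type II collagen in an equal volume of complete Freund's adjuvant (day 0), boosted day 20. Groups of n = 7. Test compound (2·5 or 10 nmol/g) or methotrexate (2 mg/kg) in saline given i.p. once daily from day 22. Body weight, paw volume and arthritis index tracked. […] (maximum 16), twice weekly.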
# [8] = tested on: TLR4; assay: Cytokine ELISA, LPS-stimulated THP-1-derived macrophages; format: cell-based, human
# How it was run: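 THP-1 cells grown in RPMI 1640 with 10% FBS and differentiated to macrophages with 80 nM PMA for 24 h. Seeded at 2 × 10^5/well (96-well) or 5 × 10^5/well (24-well) and grown overnight. After 24 h of treatment with test compound and LPS, secreted IL-6 and TNF-α in supernatants were quantified by ELISA.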
# [9] = tested on: TLR4; assay: Cytokine ELISA, LPS-stimulated mBMDMs; format: cell-based, mouse; details: TIP3 1 h, then LPS 24 h
# How it was run: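 Bone marrow flushed from femurs and tibiae of 6–7-week-old C57BL/6J mice, then differentiated with M-CSF (25 ng/ml) for 3–4 days. Cells harvested with trypsin-EDTA and replated; experiments run after 24 h. Cells pretreated with test compound for 1 h, then co-treated with LPS for 24 h. Secreted IL-6 and TNF-α measured by mouse ELISA kits.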
# [10] = tested on: TLR4-mediated NLRP3 inflammasome; assay: NLRP3 inflammasome activation, IL-1β secretion, LPS-primed THP-1 cells; format: cell-based, human; details: THP-1 primed with LPS, activated with Nigericin; n ≥ 3
# [11] = tested on: TLR4; assay: Immunofluorescence confocal microscopy of p-p65, LPS-stimulated RAW264.7 cells; format: cell-based, murine; details: TIP3 50 μM, 1 h before LPS 100 ng/ml
# How it was run: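 RAW264.7 cells seeded on coverslips (2 × 10^5/well) and grown overnight. Stained with anti-p-p65 (1:1000, 2 h), then Alexa Fluor 546 secondary for 1 h. Nuclei stained with 5 µM Hoechst 33258. Fluorescence intensity quantified by confocal microscopy.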
# [12] = tested on: TLR7/8; assay: TNF-α secretion, R848; format: cell-based, murine; details: TIP3 at 50 μM
# How it was run: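 RAW264.7 cells seeded at 2 × 10^5/well (96-well) or 5 × 10^5/well (24-well), grown overnight, then treated with test compound. Stimulus: poly(I:C), CpG-ODN (15), FSL-1 (16) or R848 (17). Supernatant cytokines read after 24 h by mouse ELISA kits (IFN-β, IL-6, TNF-α). Cells kept at 37 °C, 5% CO2.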
# [13] = tested on: TLR4; assay: Quantitative RT-PCR, LPS-stimulated RAW264.7 cells; format: cell-based, murine; details: TIP3 50 μM 1 h before LPS 100 ng/ml, 3 h; normalized to β-actin
# How it was run: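 Total RNA isolated with TRIzol and reverse-transcribed to cDNA. qPCR run with SYBR Green and gene-specific primers (reference genes β-actin and Gapdh). Relative expression calculated by the ΔΔCt method.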
# [14] = tested on: IL-1 receptor (IL-1R); assay: IL-8 secretion, IL-1β-activated THP-1 cells; format: cell-based, human; details: THP-1 activated with IL-1β
# [15] = tested on: hMNCs; assay: Cell viability, hMNCs; format: cell-based, human
# [16] = TIP3 10 and 50 nmol/g, H&E, five skin samples per group
# [17] = PAP-TIP3 10 nmol/g, treatment started from day 35
sequence,measurement,setting,value
DYDVCVCH [TIP3],thickness of the dermis,[1]; [16],noticeably attenuated thickness of the epidermis (yellow arrowheads) and dermis
same,thickness of the epidermis,[1]; [16],noticeably attenuated thickness of the epidermis
same,overexpression of CD4 in skin,[1]; immunohistochemistry,"effectively attenuated the overexpression of CD68, CD4"
same,overexpression of CD68 in skin,[1]; immunohistochemistry,effectively attenuated the overexpression of CD68
same,overexpression of IL-17 in skin,[1]; immunohistochemistry,"effectively attenuated the overexpression of CD68, CD4, and IL-17"
same,cell viability / toxicity,[2],did not have any toxic effects
same,intracellular NO,[3]; DAF-FM,significantly inhibited
same,intracellular ROS,[3]; DCF-DA,significantly inhibited
same,TLR3-mediated TNF-α secretion,[4],significantly inhibited
same,complement C4,[5],the levels of complement components C4 and C3 were recovered
same,dsDNA autoantibodies,[5]; ELISA,remained low
same,serum C3 complement,[5]; ELISA,found to recover
same,urine albumin,[5]; ELISA,reduced by TIP3 treatment
same,lymphoid expansion and spleen volume,[5]; vs vehicle,reducing the lymphoid expansion and the spleen volume
same,ATF3 expression,[6],hindered the LPS-induced expression of activating transcription factor 3 (ATF3)
same,COX2 expression,[6],represses the LPS-induced extracellular secretion of NO and the expression of iNOS and COX2 in a dose-dependent manner
same,Iκ-Bα degradation,[6],inhibiting Iκ-Bα degradation
same,iNOS expression,[6],represses the LPS-induced extracellular secretion of NO and the expression of iNOS and COX2 in a dose-dependent manner
same,phosphorylation of ERK,[6],"inhibiting the phosphorylation of c-Jun N-terminal kinase (JNK), p38 MAPK, extracellular signal–regulated kinase (ERK)"
same,phosphorylation of IRF3 (p-IRF3),[6],"inhibiting Iκ-Bα degradation, and phosphorylation of the p65 subunit of NF-κB, and IRF3"
same,phosphorylation of JNK,[6],inhibiting the phosphorylation of c-Jun N-terminal kinase (JNK)
same,phosphorylation of p38,[6],"inhibiting the phosphorylation of c-Jun N-terminal kinase (JNK), p38 MAPK"
same,phosphorylation of p65 subunit of NF-κB (p-p65),[6],"inhibiting Iκ-Bα degradation, and phosphorylation of the p65 subunit of NF-κB"
same,"arthritis index, postarthritis phase treatment",[7]; [17],significantly inhibited when compared with the CIA mice
same,"body weight, postarthritis phase treatment",[7]; [17],did not observe any significant change in body weight
same,"paw volume, postarthritis phase treatment",[7]; [17],significantly inhibited when compared with the CIA mice
same,loss of body weight,"[7]; TIP3 10 nmol/g or MTX 2 mg/kg, i.p. daily from day 22",not observed
same,arthritis index,"[7]; TIP3 10 nmol/g or MTX 2 mg/kg, i.p. daily from day 22, maximal score 16",significantly decreased
same,relative paw volume (large paw volume),"[7]; TIP3 10 nmol/g or MTX 2 mg/kg, i.p. daily from day 22, plethysmometer",TIP3 (10 nmol/g)- and MTX-injected mice did not
same,induction of RA (arthritic symptoms),"[7]; i.p. once a day from day 22, vs CIA mice",significantly attenuated
same,IL-6 secretion,[8],significant dose-dependent inhibitory effect
same,TNF-α secretion,[8],significant dose-dependent inhibitory effect
same,TLR4-mediated IL-6 secretion,[9],suppressed the TLR4-mediated secretion of IL-6
same,TLR4-mediated TNF-α secretion,[9],suppressed the TLR4-mediated secretion of IL-6 and TNF-α
same,IL-1β secretion,[10],dose-dependently inhibits IL-1β secretion in LPS-primed cells
same,LPS-induced p65 phosphorylation (confocal),[11],decreased the LPS-induced p65 phosphorylation
same,"TNF-α secretion mediated by TLR7, TLR8",[12],somewhat weak inhibition
same,Cxcl-10 mRNA expression,[13],significantly inhibited the mRNA expression
same,Ifn-β mRNA expression,[13],significantly inhibited the mRNA expression
same,Il-1β mRNA expression,[13],significantly inhibited the mRNA expression
same,Il-6 mRNA expression,[13],significantly inhibited the mRNA expression
same,Tnf-α mRNA expression,[13],significantly inhibited the mRNA expression
same,IL-8 secretion,[14],did not hinder the secretion of IL-8
same,cell viability,[15],substantial reproducible outcomes were observed in terms of cell viability
